Measurements collected from several papers.
Each line is one published result; the experiments were not run side by side.
Target: cGMP-dependent protein kinase 2 (PRKG2, Homo sapiens, UniProt Q13237)
Residues used in one study (Q13237 1-762): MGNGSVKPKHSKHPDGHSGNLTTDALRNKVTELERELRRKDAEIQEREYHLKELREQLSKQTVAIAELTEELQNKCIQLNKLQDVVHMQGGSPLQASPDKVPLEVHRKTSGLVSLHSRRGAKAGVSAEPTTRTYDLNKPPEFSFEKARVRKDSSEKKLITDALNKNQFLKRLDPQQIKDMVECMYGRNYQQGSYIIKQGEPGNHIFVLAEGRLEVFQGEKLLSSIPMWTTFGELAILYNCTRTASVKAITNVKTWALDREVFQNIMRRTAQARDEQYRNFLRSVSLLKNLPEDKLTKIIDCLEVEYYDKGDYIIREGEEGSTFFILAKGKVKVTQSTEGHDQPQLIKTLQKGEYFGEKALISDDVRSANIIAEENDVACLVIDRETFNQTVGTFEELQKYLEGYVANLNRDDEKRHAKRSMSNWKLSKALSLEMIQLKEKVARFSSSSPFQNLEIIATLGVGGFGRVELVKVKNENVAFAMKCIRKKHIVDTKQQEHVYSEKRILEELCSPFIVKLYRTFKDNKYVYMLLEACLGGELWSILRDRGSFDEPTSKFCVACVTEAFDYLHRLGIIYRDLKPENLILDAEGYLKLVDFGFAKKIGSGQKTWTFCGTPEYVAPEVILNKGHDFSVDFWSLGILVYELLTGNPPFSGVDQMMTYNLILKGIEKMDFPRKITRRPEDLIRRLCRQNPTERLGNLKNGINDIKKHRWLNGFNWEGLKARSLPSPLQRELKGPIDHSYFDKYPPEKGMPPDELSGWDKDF

The inhibition of `COc1cc2ncnc(Nc3ccc(Oc4ccccc4)cc3C)c2cc1OC` is reported as 3% (enzyme activity, inhibitor; 1 µM).
With `Cc1ccc(C(=O)NCc2ccsc2)cc1C#Cc1cn(C(C)C)c2ncnc(N)c12` the activity vs control was 112% (enzyme activity, inhibitor; 1 µM).
For `O=C1NC(=O)c2cc(Nc3ccc(F)cc3)c(Nc3ccc(F)cc3)cc21`, the remaining signal was 83.3% (cell-free assay; 0.5 µM).
`CN(C)C1CCN(CC#Cc2nn(C3CCCC3)c3nc(NCc4ccccc4)ncc23)C1` (stereo not drawn) gave an inhibition of 6% (enzyme activity, inhibitor, FRET; 1 µM).
With `C#Cc1cccc(Nc2ncnc3cc(OCCOC)c(OCCOC)cc23)c1` the remaining signal was 107% (cell-free assay; 0.5 µM).
`CN([C@@H]1CCc2c(CC(=O)O)c3ccccc3n2C1)S(=O)(=O)c1ccc(F)cc1` gave a remaining binding of 100% (cell-free assay, competition with immobilised ligand; 1 µM).
For `Cn1cnc(Br)c1C1=CN(c2ncnc3[nH]cnc23)CCS1`, the inhibition was 43.1% (enzyme activity, inhibitor, radiometric; 50 nM).
`O=C(Nc1cnn(-c2csc(C(=O)NC3COC3)c2)c1)Nc1ccccc1Cl` has a remaining activity of 101% (enzyme activity, inhibitor; 5 µM).
The remaining binding of `CSc1cccnc1N1CCN(Cc2nc3ccccc3[nH]2)CC1` is reported as 94% (cell-free assay, competition with immobilised ligand; 1 µM).
The remaining signal of `Nc1ncnc2occ(-c3ccc(NC(=O)Nc4cc(C(F)(F)F)ccc4F)cc3)c12` is reported as 76% (cell-free assay, inhibitor; 20 µM).
With `O=C(NCCCC1CCCCC1)c1ccc(CNC(=O)c2cnn(-c3ccccc3)c2C(F)(F)F)cc1` the remaining binding was 89% (cell-free assay, competition with immobilised ligand; 0.1 µM).
`N#CCCc1ccc2c(c1)-c1[nH]c3ccc([N+](=O)[O-])cc3c1CC(=O)N2` has a remaining signal of 93.9% (cell-free assay; 0.5 µM).
`O=C(Nc1cccnn1)N1CCC(=Cc2cccc(Oc3ccc(C(F)(F)F)cn3)c2)CC1` has a remaining binding of 100% (cell-free assay, competition with immobilised ligand; 1 µM).
The inhibition of `Cn1cncc1C1=CN(c2ncnc3[nH]cnc23)CCS1` is reported as 99.4% (enzyme activity, inhibitor, radiometric; 2 µM).
The remaining binding of `CO[C@H]1CC[C@H](CNc2ccc(S(=O)(=O)NC(=O)c3ccc(N4CCN(CC5=C(c6ccc(Cl)cc6)CC(C)(C)CC5)CC4)cc3Oc3cnc4[nH]ccc4c3)cc2[N+](=O)[O-])CC1` is reported as 90% (cell-free assay, competition with immobilised ligand; 1 µM).
For `COc1cc(Cl)c(C(=O)N[C@@H](CN[C@H]2CC[C@@H](N)CC2)Cc2ccc(C#N)cc2)cc1-c1ccc(CN[C@H](C)c2ccc(C)cc2)o1`, the remaining activity was 98% (enzyme activity, inhibitor; 1 µM).
With `C[C@H](c1cccc(C#N)c1)n1cc(Cl)cc(C(N)=O)c1=N` the remaining binding was 97% (cell-free assay, competition with immobilised ligand; 1 µM).
For `CC(C)(C)c1nc2c(s1)c1nc(N)ncc1c1ccc(NS(=O)(=O)c3c(F)cccc3F)c(F)c12`, the remaining activity was 102% (enzyme activity, inhibitor, radiometric; 1 µM).
